In ChEMBL document CHEMBL1128501, “Synthesis and biological evaluation of 14-alkoxymorphinans. 11. 3-Hydroxycyprodime and analogues: opioid antagonist profile in comparison to cyprodime” (J Med Chem, 1995):

Legend:
[1] = biological target: T1, Kappa-type opioid receptor (Cavia porcellus, UniProt P41144); test: […] binding affinity was evaluated by measuring the ability to displace [3H]U-69593 radioligand binding from Opioid receptor kappa 1 in guinea pig brain membranes; design: species or system Membrane
Outline: (§1)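 Radioligand displacement in guinea pig brain homogenates in 50 mM Tris-HCl, pH 7.4, for 40 min at 25 °C. Radioligands were [3H]DAMGO for μ, [3H]U69593 for κ and [3H]DPDPE for δ sites. Result given as Ki.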

[2] = biological target: T2, Mu-type opioid receptor (Cavia porcellus, UniProt P97266); test: Binding affinity was evaluated by measuring the ability to displace [3H]DAMGO radioligand binding from Opioid receptor mu 1 in guinea pig brain membranes; assay type: cell membranes, Membrane; outline: as §1
[3] = biological target: Kappa-type opioid receptor (Mus musculus) (UniProt P33534); test: Binding affinity for kappa opioid receptor against agonist (CI977) in mouse vas deferens preparation
Outline: (§2)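 Electrically stimulated isolated mouse vas deferens. Test compound was given as antagonist against agonist-induced responses: DAMGO for μ, DPDPE for δ, and CI977 or other κ agonists for κ. Ke = [antagonist]/(DR − 1), where DR is the ratio of equiactive agonist concentrations with and without antagonist.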

[4] = biological target: Mu-type opioid receptor (Mus musculus) (UniProt P42866); test: […] binding affinity was evaluated by measuring the ability from displace [3H]DAMGO radioligand binding to mu opioid receptor in mouse vas deferens preparation; outline: as §2
[5] = biological target: T1, Kappa-type opioid receptor; test: Binding affinity was evaluated by measuring the ability to displace [3H]U-69593 radioligand binding from Opioid receptor kappa 1 in guinea pig brain membranes; assay type: cell membranes, Membrane; outline: as §1
[6] = biological target: Kappa-type opioid receptor (Cavia porcellus) (UniProt P41144); test: Binding affinity for kappa opioid receptor against agonist (U-69,593) in guinea pig ileum preparations; assay type: tissue-based
Outline: (§3)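 Myenteric-plexus longitudinal muscle of guinea pig ileum. Test compound was given as antagonist against κ agonist responses. Ke = [antagonist]/(DR − 1), where DR is the ratio of equiactive agonist concentrations with and without antagonist, from separate determinations.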

[7] = biological target: Delta-type opioid receptor (Mus musculus) (UniProt P32300); test: Binding affinity was evaluated by measuring the ability from displace DPDPE radioligand binding from delta opioid receptor in mouse vas deferens preparation; outline: as §2
[8] = biological target: Kappa-type opioid receptor (Cavia porcellus) (UniProt P41144); test: Binding affinity for kappa opioid receptor against agonist (trifluadom) in guinea pig ileum preparations; assay type: tissue-based; outline: as §3
[9] = biological target: Kappa-type opioid receptor (Mus musculus) (UniProt P33534); test: Binding affinity for kappa opioid receptor against agonist (dynorphine) in mouse vas deferens; assay type: tissue-based; outline: as §2
[10] = biological target: Kappa-type opioid receptor (Mus musculus) (UniProt P33534); test: Binding affinity for kappa opioid receptor against agonist (ethylketocyclazocine) in mouse vas deferens; assay type: tissue-based; outline: as §2
[11] = biological target: Kappa-type opioid receptor (Cavia porcellus) (UniProt P41144); test: Binding affinity for kappa opioid receptor against agonist (CI977) in guinea pig ileum preparations; assay type: tissue-based; outline: as §3
[12] = biological target: Kappa-type opioid receptor (Mus musculus) (UniProt P33534); test: Binding affinity for kappa opioid receptor against agonist (U-69,593) in mouse vas deferens preparation; outline: as §2
[13] = biological target: Kappa-type opioid receptor (Mus musculus) (UniProt P33534); test: Binding affinity was evaluated by measuring the ability from displace CI977 radioligand binding to Opioid receptor kappa 1 in mouse vas deferens preparation; outline: as §2
[14] = biological target: Kappa-type opioid receptor (Cavia porcellus) (UniProt P41144); test: Binding affinity for kappa opioid receptor against agonist (ethylketocyclazocine) in guinea pig ileum preparations; assay type: tissue-based; outline: as §3
[15] = biological target: Kappa-type opioid receptor (Mus musculus) (UniProt P33534); test: Binding affinity was evaluated by measuring the ability to displace CI977 radioligand binding from Opioid receptor kappa 1 in mouse vas deferens preparation; outline: as §2
[16] = biological target: T2, Mu-type opioid receptor; test: […] binding affinity was evaluated by measuring the ability to displace [3H]DAMGO radioligand binding from Opioid receptor mu 1 in guinea pig brain membranes; design: species or system Membrane; outline: as §1
[17] = biological target: Delta-type opioid receptor (Mus musculus) (UniProt P32300); test: Binding affinity was evaluated by measuring the ability to displace DPDPE radioligand binding from delta opioid receptor in mouse vas deferens preparation; outline: as §2
[18] = biological target: Mu-type opioid receptor (Mus musculus) (UniProt P42866); test: Binding affinity was evaluated by measuring the ability to displace [3H]-DAMGO radioligand binding from Opioid receptor mu 1 in mouse vas deferens preparation; outline: as §2

Delta-type opioid receptor (Mus musculus), sequence (P32300 whole entry): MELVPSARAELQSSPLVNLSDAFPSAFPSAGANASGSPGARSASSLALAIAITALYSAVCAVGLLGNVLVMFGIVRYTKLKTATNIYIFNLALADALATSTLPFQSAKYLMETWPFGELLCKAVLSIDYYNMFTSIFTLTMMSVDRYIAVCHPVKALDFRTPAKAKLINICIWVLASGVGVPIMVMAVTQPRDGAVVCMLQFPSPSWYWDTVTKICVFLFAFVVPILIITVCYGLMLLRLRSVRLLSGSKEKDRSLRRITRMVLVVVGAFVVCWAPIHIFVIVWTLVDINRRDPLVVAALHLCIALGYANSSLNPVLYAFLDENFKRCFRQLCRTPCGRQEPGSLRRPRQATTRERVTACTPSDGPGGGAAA
T1 sequence (P41144 whole entry): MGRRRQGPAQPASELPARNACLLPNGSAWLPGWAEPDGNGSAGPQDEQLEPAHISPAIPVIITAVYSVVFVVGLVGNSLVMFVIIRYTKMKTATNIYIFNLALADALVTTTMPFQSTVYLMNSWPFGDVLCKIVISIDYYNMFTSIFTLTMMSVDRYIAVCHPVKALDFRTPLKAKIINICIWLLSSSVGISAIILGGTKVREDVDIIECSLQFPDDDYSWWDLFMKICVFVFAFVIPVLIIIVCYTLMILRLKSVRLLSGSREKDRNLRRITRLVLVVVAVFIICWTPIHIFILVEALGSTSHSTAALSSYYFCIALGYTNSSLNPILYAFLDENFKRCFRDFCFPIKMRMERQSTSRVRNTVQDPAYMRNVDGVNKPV
Kappa-type opioid receptor (Cavia porcellus), sequence (P41144 whole entry): as above
Mu-type opioid receptor (Mus musculus), sequence (P42866 whole entry): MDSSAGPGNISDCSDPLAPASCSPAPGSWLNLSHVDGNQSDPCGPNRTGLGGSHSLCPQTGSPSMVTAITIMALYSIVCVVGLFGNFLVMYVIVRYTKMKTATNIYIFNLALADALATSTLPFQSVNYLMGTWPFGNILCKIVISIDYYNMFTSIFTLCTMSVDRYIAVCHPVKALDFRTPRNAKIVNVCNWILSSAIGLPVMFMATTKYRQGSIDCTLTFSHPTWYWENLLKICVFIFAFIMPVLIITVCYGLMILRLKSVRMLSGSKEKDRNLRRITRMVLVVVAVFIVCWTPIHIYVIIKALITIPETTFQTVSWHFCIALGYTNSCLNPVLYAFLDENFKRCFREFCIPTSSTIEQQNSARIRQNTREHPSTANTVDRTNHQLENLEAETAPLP
T2 sequence (P97266 whole entry): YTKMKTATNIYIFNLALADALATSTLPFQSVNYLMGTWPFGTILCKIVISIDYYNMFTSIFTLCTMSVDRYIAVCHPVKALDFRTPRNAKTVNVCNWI
Kappa-type opioid receptor (Mus musculus), sequence (P33534 whole entry): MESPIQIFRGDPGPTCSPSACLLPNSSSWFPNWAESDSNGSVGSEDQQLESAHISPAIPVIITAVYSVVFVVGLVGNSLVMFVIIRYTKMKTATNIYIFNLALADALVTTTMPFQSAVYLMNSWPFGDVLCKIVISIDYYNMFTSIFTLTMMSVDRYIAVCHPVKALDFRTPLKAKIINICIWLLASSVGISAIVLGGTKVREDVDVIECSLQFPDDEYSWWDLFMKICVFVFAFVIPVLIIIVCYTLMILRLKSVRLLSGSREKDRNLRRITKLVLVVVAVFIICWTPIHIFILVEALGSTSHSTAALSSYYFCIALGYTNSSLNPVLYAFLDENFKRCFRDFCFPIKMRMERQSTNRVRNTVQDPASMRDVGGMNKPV

Structure (SMILES) | Ki [1] | Ki [2] | Ki [5] | Ke [15] | Ki [16] | Ke [17] | Ke [18] | also measured
COc1cccc2c1[C@]13CCN(CC4CC4)[C@H](C2)[C@]1(OC)CCC(=O)C3 [CYPRODIME] | 0.105 µM | 0.0237 µM |  |  |  |  |  | 
COc1c(O)ccc2c1C13CCN(CC4CC4)C(C2)[C@]1(OC)CCC(=O)C3 (stereo not given in full) |  | 0.00615 µM | 0.00418 µM |  |  |  |  | Ke [3]: 368 nM; Ke [4]: 5.62 nM; Ke [6]: 97.5 nM; Ke [7]: 316 nM; Ke [8]: 1010 nM; Ke [9]: 450 nM; Ke [10]: 910 nM; Ke [11]: 284 nM; Ke [12]: 354 nM; Ke [13]: 368 nM; Ke [14]: 3.95 nM
CCCCOc1c(O)ccc2c1C13CCN(CC4CC4)C(C2)[C@]1(OC)CCC(=O)C3 (stereo not given in full) |  |  | 0.013 µM | 174 nM | 0.0109 µM | > 10000 nM | 24.9 nM | 
CCO[C@@]12CCC(=O)CC13CCN(CC1CC1)C2Cc1ccc(O)c(OC)c13 (stereo not given in full) | 0.00546 µM | 0.00142 µM |  | 233 nM |  | 106 nM | 2.92 nM | 
C=CCN1CCC23CC(=O)CC[C@@]2(OC)C1Cc1ccc(O)c(OC)c13 (stereo not given in full) | 0.0254 µM | 0.00729 µM |  | 4.67 nM |  | 2270 nM | 4.6 nM | 
COc1c(O)ccc2c1C13CCN(CC4CC4)C(C2)[C@]1(O)CCC(=O)C3 (stereo not given in full) |  |  | 0.023 µM | 243 nM | 0.0544 µM | 8920 nM | 93.8 nM | 
